# STAT1 activator – activators of IFN-gamma induced STAT1 signaling; NIH 3T3 STAT1-luciferase reporter, luminescence; 100% = IFN-gamma alone, no compound; activation (% of control), % at 5.5 µM; 200,000 compounds, 2.6% hits;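 active = activation above the screen-wide mean activation plus 3 SD, cut at about 130% in these data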;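 also: raw ratio to IFN-gamma control signal so 100% means no change and 0% no light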
# NF-kB neuron act – compounds increasing NF-kB expression in human neuronal cells | NF-kB reporter expression; hits give high values | 190,000 compounds, 1.6% hits | fold change at 12.5 µM | AID 1239; in the data active = fold change above about 3.3
# FLuc act counter – firefly luciferase counter-screen for stimulation assays. P08659. ATPlite luciferase biochemical, luminescence, 10 min; 0 = ATP-free wells, 1 = DMSO control. activation factor at 10 µM. 200,000 tested, under 10 active;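 active = luciferase activation factor, scaled between plate controls, of at least 2 with compound at 10 µM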
# Target sequence (P08659 whole entry, looked up): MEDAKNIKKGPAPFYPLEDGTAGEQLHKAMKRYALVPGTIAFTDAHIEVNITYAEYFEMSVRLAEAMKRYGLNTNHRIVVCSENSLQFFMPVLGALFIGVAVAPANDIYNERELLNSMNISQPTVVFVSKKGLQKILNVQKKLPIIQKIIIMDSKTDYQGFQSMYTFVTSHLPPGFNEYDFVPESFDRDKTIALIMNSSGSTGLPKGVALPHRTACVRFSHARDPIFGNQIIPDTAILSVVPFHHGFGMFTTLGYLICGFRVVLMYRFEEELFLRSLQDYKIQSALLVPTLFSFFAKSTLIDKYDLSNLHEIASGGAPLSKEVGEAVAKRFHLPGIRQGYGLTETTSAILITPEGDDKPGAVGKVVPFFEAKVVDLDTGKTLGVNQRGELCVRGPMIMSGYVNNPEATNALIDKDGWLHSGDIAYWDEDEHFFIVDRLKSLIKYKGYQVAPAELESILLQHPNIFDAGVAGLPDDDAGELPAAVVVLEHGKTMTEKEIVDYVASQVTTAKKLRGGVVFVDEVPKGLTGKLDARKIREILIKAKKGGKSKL
#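 Material: luciferase plus luciferin reagent, cell-free. Medium: PBS buffer for ATP. Also added: ATP substrate, dispensed from a 10.24 µM working solution in PBS. Doses: test compounds dosed from 2 mM stocks in 100% DMSO. Incubation: 10 min post-reagent at room temperature. Technique: light output (luminescence). Read-out basis: luminescence gain marking luciferase activators.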
# FLuc inh counter – counter-screen for luciferase assay inhibitors: firefly luciferase inhibition; P08659; ATPLite firefly luciferase biochemical luminescence, 10 min; inhibition, % at 10 µM; 200,000 compounds, 1.5% hits;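 active = inhibition above about 50% when tested at 10 µM, limit read from the data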
# Rad51 HR inh – blocks human Rad51 in homologous recombination; AID 1385; inhibition, % at 10 µM; 200,000 compounds, 0.085% hits; hRad51 DNA strand exchange, fluorescence dequenching; Q06609;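 active = inhibition above 40% at the single screening dose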;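 also: 0% = DMSO control wells and 100% = blanks with heterologous ssDNA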
#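 Material: hRad51 filaments on single-stranded DNA; Reagent: Donor/quencher-labelled 47-bp dsDNA substrate; Compound: 10 µM final, single point; Schedule: 37 °C 15-min filament assembly, 30-min compound preincubation, 15-min exchange; Technique: FRET fluorescence, excitation 485 nm, emission 520 nm; Benchmarks: control wells and blank wells on each plate.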
# APP 5'UTR act – APP 5'UTR luciferase reporter activation; SH-SY5Y APP 5'UTR luciferase reporter, luminescence; zero percent = DMSO vehicle wells; activation, % at 2 µM; 190,000 compounds, 1% hits;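 active = activation above a set limit, based on mean plus 3 SD of controls, cut at about 140% in these data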
# * marks the source's active call; other numbers are inactive results; nt = no result given. The list is not random: actives were taken first. Their share in the collection is about 3.9%.
SMILES,STAT1 activator,NF-kB neuron act,FLuc act counter,FLuc inh counter,Rad51 HR inh,APP 5'UTR act
COc1ccc(C(=O)COC(=O)c2ccc(N(C)C)cc2)cc1,113,1.1,1.1,-6,23,13
CCc1ccc(OC(=O)c2ccn(CC)n2)cc1,97,1.6,0.2,75*,3,-8
CCC(=O)Nc1ccc(-c2cc3ccccc3oc2=O)cc1,143*,2.6,0.8,18,12,-17
O=C(CSC(=S)N1CCSCC1)c1ccc(Cl)cc1,129*,5.2*,0.7,31,13,151*
O=C(NCCc1ccccc1)c1c(F)c(F)c(F)c(F)c1F,100,1.2,1,-2,8,12
O=c1c(Cc2ccccc2)c(O)ccn1C1CCCCCCC1,100,0.95,1.1,-6,6,7
CC1=C(c2ccccc2)C(=S)NC(C)(C)C1,nt,nt,nt,nt,0,nt
O=C(c1ccc2ccccc2n1)N1CCN(c2ccccc2)CC1,104,1.1,1,-1,4,8
O=[N+]([O-])c1cccc(-c2csc(Nc3ccccc3)n2)c1,143*,2.6,1.1,-6,0,83
C/C(=N\Nc1nccnc1Cl)c1ccc(F)cc1,134*,0.87,0.9,12,1,93
O=C(/C=C/c1cc[n+](CC(=O)c2ccc3cccc4c3c2CC4)cc1)c1ccc2cccc3c2c1CC3,nt,nt,nt,nt,15,nt
O=[N+]([O-])c1ccc2nc(-c3ccncc3)[nH]c2c1,nt,nt,nt,nt,14,nt
CC1=CC(=C2C=CC(=O)C=C2)C=C(C)N1C,nt,nt,nt,nt,-14,nt
Cc1ccc(-n2cc(C(=O)c3ccc(F)cc3)nn2)cc1Cl,139*,3.1,0.8,24,nt,72
Cc1ccc(C(=O)Nc2nc3ccc(S(C)(=O)=O)cc3s2)s1,146*,2.5,0.3,65*,-1,33
C=CCNC(=O)COc1ccc(Br)cc1Cl,132*,2.3,0.8,17,-2,39
COCn1c(-c2cccc(Br)c2)nc2ccccc21,100,1.2,0.9,8,-6,18
Cc1cc2ncn(CC3CC3(Cl)Cl)c2cc1C (centres undefined),94,0.98,1,-2,6,6
O=C(O)c1c(-c2ccc(Cl)cc2)cn2ccccc12,135*,2.1,1,-2,-9,16
O=C(CN1C(=O)C2CCCCC2C1=O)OCC(=O)c1ccc(Cl)s1 (centres undefined),95,1.1,1,-2,0,-19
CCOC(=O)c1c(N)sc2c1CCC(C)C2 (centres undefined),88,1,1,0,0,13
O=C1CCC(=O)N1c1ccc(CSc2nc3ccccc3[nH]2)cc1,102,1.2,0.8,16,4,2
Cc1ccc(-c2noc(-c3ccno3)n2)cc1,nt,nt,nt,nt,-7,nt
Nc1c(-c2ccc(Cl)cc2)nnn1-c1ccccc1,132*,3,0.6,43,-26,89
Cc1cc(Cl)ccc1Nc1ncccc1C(N)=O,130*,2.1,0.9,6,6,41
SMILES,STAT1 activator,NF-kB neuron act,FLuc act counter,FLuc inh counter,Rad51 HR inh,APP 5'UTR act
O=C(CCNc1ccc(Cl)cc1)c1cccs1,130*,2.1,1,1,-6,4
Cc1cc(N/C=C/C(=O)c2cccc3ccccc23)no1,108,1.2,1.1,-8,1,13
Clc1ccc(Nc2nc(-c3ccncc3)cs2)cc1,137*,nt,nt,nt,5,2
CC(C)c1cc(C(=O)O)c2cnn(C(C)C)c2n1,nt,nt,nt,nt,6,nt
Cc1ccc(-n2c(C)cc(C(=O)COC(=O)c3c(C)noc3C)c2C)cc1,129*,3.5*,0.5,49,-3,72
Cc1cccc(-c2nnc(NC(=O)c3cccs3)s2)c1,106,1.6,0.9,14,-2,44
COc1cc(C(=O)Nc2ccc(S(=O)(=O)N(C)c3ccccc3)cc2)cc(OC)c1OC,109,0.48,1,-2,-12,3
O=C(NCCc1nc(-c2ccccc2)no1)c1ccco1,nt,nt,nt,nt,-3,nt
Cc1ccc(NC(=O)C(=O)NNC(=O)c2cccs2)cc1,114,1.4,1,1,6,14
OCCN(/C=N/c1nc(-c2ccc(Br)cc2)cs1)CCO,116,1.8,1,-1,nt,42
CCOC1=NN(c2ncc(C(F)(F)F)cc2Cl)C(=O)/C1=C/N(C)C,95,1.1,1,-2,-10,-11
Clc1ccccc1-c1nnc(-c2ccc3c(c2)OCO3)o1,111,7.4*,0.2,80*,1,125
O=C(Nc1nc2c(s1)CCCC2)c1cccs1,146*,5.7*,0.2,80*,4,198*
Oc1c(/C=C/C=C/C=Nc2ccccc2)sc(=S)n1Cc1ccccc1,nt,nt,nt,nt,-44,nt
O=C(O)C1CC=CCC1C(=O)Nc1ccccc1 (centres undefined),105,1.1,1,-2,4,15
C=C(C)c1sc(-c2ccccc2)nc1C,nt,nt,nt,nt,-2,nt
Cc1ccc(Nc2nc(N)nc(CC#N)n2)cc1,137*,1.5,0.9,8,2,43
Cc1cccc(-c2noc(CSc3ccccc3)n2)c1,145*,2.8,1,-1,7,63
O=C(COc1ccc(Cl)cc1Cl)Nc1ccccn1,20,0.97,0,97*,-2,-1
Cc1csc(NC(=O)c2ccc(N3CCCC3=O)cc2)n1,39,1.4,0.1,89*,23,47
Cc1cccn2cc(COc3cccc([N+](=O)[O-])c3)nc12,106,1.4,1,-1,-19,22
Oc1ccc(-c2csc(NCc3ccco3)n2)cc1,114,3.7*,0.8,15,-3,24
O=C(Nc1ccccc1)OC1CCS(=O)(=O)C1 (centres undefined),95,1.3,1.1,-10,15,8
CC(=O)N1/C(=C/c2ccc(N(C)C)cc2)C(=O)c2ccccc21,86,1.5,0.9,9,-6,-81
CCCn1c(=O)[nH]c(=O)c2c1nc(-c1ccc(OC)c(Br)c1)n2CCOC,93,0.84,1.1,-7,-13,2
NNC(=O)CN1CCCc2ccccc21,148*,0.91,0.9,12,-6,103
O=C(Nc1ccc(Cl)cc1)c1ccc2c(c1)OCO2,139*,6.8*,0.6,45,3,193*
Cc1ccnc2ccc(SC(F)(F)F)cc12,100,0.85,1,-3,16,2
